Data as given in PMC9273405 (Burns & Trauma, 2022).

Legend:
[1] = system: full-thickness injury skin wounds in mice; assay: Full-thickness injury skin wound healing in mice; format: in vivo, mouse
Procedure, shortened: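 Mice were anaesthetised with 1% pentobarbital sodium (0.1 ml/20 g) and given two round 8 × 8 mm dorsal skin wounds. Wounds were treated topically twice daily with 20 μl of vehicle, peptide (0.5, 5 or 50 nM) or EGF (50 nM). Residual wound area was measured from images as a percentage of initial area. New epidermis and granulation tissue thickness were measured from H&E sections on days 4 and 8. Six mice per group.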

[2] = system: scald wounds in mice skin; assay: Scald wound repair in mouse skin; format: in vivo; conditions: 50 nM; for re-epithelialization rate: scald wound

B1: epidermal growth factor (protein, UniProt P01133 23-1207, looked up)
Pro-epidermal growth factor: PQHWSCPEGTLAGNGNSTCVGPAPFLIFSHGNSIFRIDTEGTNYEQLVVDAGVSVIMDFHYNEKRIYWVDLERQLLQRVFLNGSRQERVCNIEKNVSGMAINWINEEVIWSNQQEGIITVTDMKGNNSHILLSALKYPANVAVDPVERFIFWSSEVAGSLYRADLDGVGVKALLETSEKITAVSLDVLDKRLFWIQYNREGSNSLICSCDYDGGSVHISKHPTQHNLFAMSLFGDRIFYSTWKMKTIWIANKHTGKDMVRINLHSSFVPLGELKVVHPLAQPKAEDDTWEPEQKLCKLRKGNCSSTVCGQDLQSHLCMCAEGYALSRDRKYCEDVNECAFWNHGCTLGCKNTPGSYYCTCPVGFVLLPDGKRCHQLVSCPRNVSECSHDCVLTSEGPLCFCPEGSVLERDGKTCSGCSSPDNGGCSQLCVPLSPVSWECDCFPGYDLQLDEKSCAASGPQPFLLFANSQDIRHMHFDGTDYGTLLSQQMGMVYALDHDPVENKIYFAHTALKWIERANMDGSQRERLIEEGVDVPEGLAVDWIGRRFYWTDRGKSLIGRSDLNGKRSKIITKENISQPRGIAVHPMAKRLFWTDTGINPRIESSSLQGLGRLVIASSDLIWPSGITIDFLTDKLYWCDAKQSVIEMANLDGSKRRRLTQNDVGHPFAVAVFEDYVWFSDWAMPSVMRVNKRTGKDRVRLQGSMLKPSSLVVVHPLAKPGADPCLYQNGGCEHICKKRLGTAWCSCREGFMKASDGKTCLALDGHQLLAGGEVDLKNQVTPLDILSKTRVSEDNITESQHMLVAEIMVSDQDDCAPVGCSMYARCISEGEDATCQCLKGFAGDGKLCSDIDECEMGVPVCPPASSKCINTEGGYVCRCSEGYQGDGIHCLDIDECQLGEHSCGENASCTNTEGGYTCMCAGRLSEPGLICPDSTPPPHLREDDHHYSVRNSDSECPLSHDGYCLHDGVCMYIEALDKYACNCVVGYIGERCQYRDLKWWELRHAGHGQQQKVIVVAVCVVVLVMLLLLSLWGAHYYRTQKLLSKNPKNPYEESSRDVRSRRPADTEDGMSSCPQPWFVVIKEHQDLKNGGQPVAGEDGQAADGSMQPTSWRQEPQLCGMGTEQGCWIPVSSDKGSCPQVMERSFHMPSYGTQTLEGGVEKPHSLLSANPLWQQRALDPPHQMELTQ
modifications: Pro-epidermal growth factor
skin wound healing rate ([1]; 50 nM, 20 μl topical twice a day, day 8 post-operation, n = 6 (vehicle 71 ± 3%)): 87 ± 2% | thickness of new epidermis ([1]; day 4, H&E staining, n = 6 (vehicle 119 ± 7)): 58 ± 2 μm | thickness of granulation tissue ([1]; day 4, H&E staining, n = 6 (vehicle 505 ± 46)): 317 ± 82 μm | thickness of new epidermis ([1]; day 8, H&E staining, n = 6 (vehicle 86 ± 7)): 38 ± 10 μm | thickness of granulation tissue ([1]; day 8, H&E staining, n = 6 (vehicle 982 ± 8)): 719 ± 54 μm | regeneration rate of scald wounds ([2]; 20 μl topical, day 12 after operation, n = 6 (vehicle 40 ± 4%)): 78 ± 5% | re-epithelialization rate ([2]; day 8, H&E staining, n = 6 (vehicle 15 ± 3%)): 38 ± 3% | re-epithelialization rate ([2]; day 12, H&E staining, n = 6 (vehicle 42 ± 2%)): almost complete re-epithelialization
